# In ChEMBL document CHEMBL3232813, “The identification, analysis and structure-based development of novel inhibitors of 6-hydroxymethyl-7,8-dihydropterin pyrophosphokinase” (Bioorg Med Chem, 2014):
# Active and inactive are the calls of the source. The calls are words filed in the database; no cut-off is given here.
# How the values were obtained:
# [1] = molecular target: T1, 2-amino-4-hydroxy-6-hydroxymethyldihydropteridine pyrophosphokinase (Escherichia coli (strain K12), UniProt P26281); test: Binding affinity to GST-tagged Escherichia coli HPPK expressed in Escherichia coli by SPR assay based alternative equilibrium affinity method in presence of AMP-CPP
# T1 sequence (P26281 whole entry): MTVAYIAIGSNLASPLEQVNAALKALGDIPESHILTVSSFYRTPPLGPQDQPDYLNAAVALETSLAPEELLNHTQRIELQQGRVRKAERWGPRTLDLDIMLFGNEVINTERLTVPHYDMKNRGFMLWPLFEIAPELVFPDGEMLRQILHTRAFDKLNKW
# Summary of the method: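 E. coli HPPK expressed as a GST fusion, with the tag removed by thrombin. Minimally biotinylated and captured on a neutravidin chip. SPR run at 20 °C in 20 mM Tris pH 8.5, 100 mM NaCl, 10 mM MgCl2, 1 mM TCEP, 10% glycerol, 5% DMSO, with 2 µM AMPCPP. Compounds injected as a 3-fold series from 100 µM at 80 µL/min. Data double-referenced and fitted to a 1:1 model.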
# [2] = molecular target: T2, 2-amino-4-hydroxy-6-hydroxymethyldihydropteridine pyrophosphokinase (Escherichia coli (strain K12)) (UniProt P26281); test: Inhibition of GST-tagged Escherichia coli HPPK expressed in Escherichia coli using 6-hydroxymethyl-7,8-dihydropterin hydrochloride as substrate at 250 uM after 20 mins by luminescence assay
# T2 sequence (whole entry): T1 sequence (P26281 whole entry)
# Summary of the method: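 GST tag cleaved from E. coli HPPK; 5 ng enzyme used. Reaction contained 0.75 µM dihydropterin substrate, 0.75 µM ATP, 100 mM Tris-HCl pH 8.5, 10 mM MgCl2, 10 mM BME, 0.01% Tween 20, 0.01% BSA and 5% DMSO. Compound present at 250 µM. Ran 20 min at 23 °C. Unconsumed ATP read by Kinase-Glo luminescence and reported as % inhibition.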
# [3] = molecular target: T1, 2-amino-4-hydroxy-6-hydroxymethyldihydropteridine pyrophosphokinase; test: Inhibition of GST-tagged Escherichia coli HPPK expressed in Escherichia coli using 6-hydroxymethyl-7,8-dihydropterin hydrochloride as substrate after 20 mins by luminescence assay
# Summary of the method: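 GST tag cleaved from E. coli HPPK; 5 ng enzyme used. Reaction contained 0.75 µM dihydropterin substrate, 0.75 µM ATP, 100 mM Tris-HCl pH 8.5, 10 mM MgCl2, 10 mM BME, 0.01% Tween 20, 0.01% BSA and 5% DMSO. Ran 20 min at 23 °C. Remaining ATP read by Kinase-Glo luminescence.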
# [4] = molecular target: T2, 2-amino-4-hydroxy-6-hydroxymethyldihydropteridine pyrophosphokinase (Escherichia coli (strain K12)); test: Binding affinity to GST-tagged Escherichia coli HPPK expressed in Escherichia coli by SPR assay in absence of AMP-CPP
# Summary of the method: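 Thrombin-cleaved EcHPPK (GST removed), minimally biotinylated and captured (~3000–3700 RU) on a neutravidin chip. SPR at 20 °C, no AMPCPP, in 20 mM Tris pH 8.5, 100 mM NaCl, 10 mM MgCl2, 1 mM TCEP, 0.005% Tween20, 10% glycerol, 5% DMSO. Compounds run as 3-fold dilution series. Data double-referenced, solvent-corrected, fitted to a 1:1 model for K_D.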
# [5] = molecular target: T2, 2-amino-4-hydroxy-6-hydroxymethyldihydropteridine pyrophosphokinase (Escherichia coli (strain K12)); test: Binding affinity to GST-tagged Escherichia coli HPPK expressed in Escherichia coli by ITC method
Structure (SMILES),Kd [1],inhibition [2],IC50 [3],Activity [4],Activity [5]
Cc1ccc(C(=O)CSc2nc3nc(N)[nH]c(=O)c3[nH]2)cc1,6.7 µM,80%,64 µM,–,–
N#Cc1ccc(C(=O)CSc2nc3nc(N)[nH]c(=O)c3[nH]2)cc1,39 µM,68%,88 µM,–,–
COc1ccccc1C(=O)CSc1nc2nc(N)[nH]c(=O)c2[nH]1,–,12%,–,–,–
Nc1nc2[nH]cnc2c(=S)[nH]1,–,51%,–,–,–
COc1ccc(C(=O)CSc2nc3nc(N)[nH]c(=O)c3[nH]2)cc1,14.5 µM,74%,44 µM,–,–
Cc1ccc(C(=O)C(C)Sc2nc3nc(N)[nH]c(=O)c3[nH]2)cc1 (centres undefined),–,13%,–,–,–
Nc1nc2nc(SCC(=O)c3ccc(OCCN4CCOCC4)cc3)[nH]c2c(=O)[nH]1,–,5%,–,–,–
Nc1nc(O)c2nc(SCC(=O)N3CCOCC3)[nH]c2n1,–,6%,–,–,–
Nc1nc2[nH]c(S)nc2c(=O)[nH]1,> 100 µM,18%,–,–,–
Nc1nc2nc(SC(=O)c3ccc(F)cc3)[nH]c2c(=O)[nH]1,–,16%,–,–,–
Nc1nc2nc(SCCN3CCOCC3)[nH]c2c(=O)[nH]1,–,7%,–,–,–
N#Cc1ccc(CSc2nc3nc(N)[nH]c(=O)c3[nH]2)cc1,29 µM,53%,254 µM,inactive,–
NC1N=C(O)c2nc(CO)cnc2N1 (centres undefined),–,–,–,–,Active
Nc1nc(O)nc2nc[nH]c12 [ISOGUANINE],7.5 µM,–,–,–,–
Nc1nc2nc(SCC(=O)c3ccc(O)cc3)[nH]c2c(=O)[nH]1,5.8 µM,77%,82 µM,–,–
Nc1nc2nc(SCC(=O)c3ccccc3)[nH]c2c(=O)[nH]1,9.7 µM,75%,139 µM,inactive,–
Cc1nc2c(=O)[nH]c(N)nc2[nH]1,18 µM,–,–,–,–
Nc1nc2nc[nH]c2c(=O)[nH]1 [GUANINE],38 µM,–,–,–,–
CC(Sc1nc2nc(N)[nH]c(=O)c2[nH]1)C(=O)c1ccccc1 (centres undefined),–,10%,–,–,–
Cc1ccccc1C(=O)CSc1nc2nc(N)[nH]c(=O)c2[nH]1,18.9 µM,48%,243 µM,–,–
Nc1nc2[nH]cnc2c(=O)[nH]1,–,48%,–,–,–
Nc1nc2nc(SCC(=O)c3ccc(F)cc3)[nH]c2c(=O)[nH]1,11.2 µM,73%,79 µM,–,–
Cc1cccc(C(=O)CSc2nc3nc(N)[nH]c(=O)c3[nH]2)c1,5.9 µM,77%,51 µM,–,–
